Data taken from ChEMBL document CHEMBL1124265, “Effects of D-amino acid substitution on antagonist activities of angiotensin II analogues” (J Med Chem, 1988).
Residues, ends and D or L forms follow the SMILES beside them.

Organism: Rattus norvegicus
Assay: Dose required for the two fold increase in the dose of AII to produce the same elevation in blood pressure as in the control period.
Assay type: functional
Conditions: not given
Outline: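 Rat blood pressure assay in vivo, using 250-g rats. ID50 is the antagonist dose, in ng/rat per min, that requires a twofold increase in the AII dose to give the same blood pressure rise as in the control period.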

| Structure (SMILES) | ID50 [ng min-1 rat-1] |
| --- | --- |
| CC[C@H](C)[C@H](NC(=O)[C@H](Cc1ccc(O)cc1)NC(=O)[C@@H](NC(=O)[C@@H](CCCNC(=N)N)NC(=O)CNC)C(C)C)C(=O)N[C@@H](Cc1c[nH]cn1)C(=O)N1CCC[C@@H]1C(=O)NC(Cc1c[nH]c2ccccc12)C(=O)O (stereo in doubt) [listing 1 of 2 here] | 10 |
| CC[C@H](C)[C@H](NC(=O)[C@H](Cc1ccc(O)cc1)NC(=O)[C@@H](NC(=O)[C@H](CCCNC(=N)N)NC(=O)CNC)C(C)C)C(=O)N[C@@H](Cc1c[nH]cn1)C(=O)N1CCC[C@H]1C(=O)N[C@H](Cc1ccc(Cl)cc1)C(=O)O | 25 |
| CC[C@H](C)[C@H](NC(=O)[C@H](Cc1ccc(O)cc1)NC(=O)[C@@H](NC(=O)[C@H](CCCNC(=N)N)NC(=O)CNC)C(C)C)C(=O)N[C@@H](Cc1c[nH]cn1)C(=O)N1CCC[C@H]1C(=O)N[C@](C)(Cc1ccccc1)C(=O)O | 10 |
| CC[C@H](C)[C@H](NC(=O)[C@H](Cc1ccc(O)cc1)NC(=O)[C@@H](NC(=O)[C@H](CCCNC(=N)N)NC(=O)CNC)C(C)C)C(=O)N[C@@H](Cc1c[nH]cn1)C(=O)N1CCC[C@H]1C(=O)N[C@H](Cc1ccc2ccccc2c1)C(=O)O | 25 |
| CC[C@H](C)[C@H](NC(=O)C(C)NC(=O)[C@H](Cc1c[nH]cn1)NC(=O)[C@H](NC(=O)[C@@H](Cc1ccc(O)cc1)NC(=O)[C@@H](NC(=O)[C@H](CCCNC(=N)N)NC(=O)[C@@H](N)CC(=O)O)C(C)C)C(C)C)C(=O)O (stereo in doubt) [listing 1 of 2 here] | 0 |

Target: Angiotensin II receptor (Homo sapiens) (UniProt P30556+P50052)
Assay: In vitro angiotensin II-like activity, expressed as percent relative to angiotensin II, measured in the rabbit aorta strip assay
Assay type: functional, tissue-based
Conditions: Oryctolagus cuniculus

| Structure (SMILES) | Biological activity [%] |
| --- | --- |
| CC[C@H](C)[C@H](NC(=O)[C@H](Cc1ccc(O)cc1)NC(=O)[C@@H](NC(=O)[C@@H](CCCNC(=N)N)NC(=O)CNC)C(C)C)C(=O)NC(Cc1c[nH]cn1)C(=O)N1CCC[C@@H]1C(=O)N[C@@H](C(=O)O)C(C)C (stereo in doubt) | -0 |
| CC[C@H](C)[C@H](NC(=O)[C@H](Cc1ccc(O)cc1)NC(=O)[C@@H](NC(=O)[C@@H](CCCNC(=N)N)NC(=O)CNC)C(C)C)C(=O)N[C@@H](Cc1c[nH]cn1)C(=O)N1CCC[C@@H]1C(=O)N[C@H](Cc1ccc(Cl)cc1)C(=O)O | -0 |
| CC[C@H](C)[C@H](NC(=O)[C@@H]1CCCN1C(=O)[C@@H](Cc1c[nH]cn1)NC(=O)[C@@H](NC(=O)[C@@H](Cc1ccc(O)cc1)NC(=O)[C@@H](NC(=O)[C@H](CCCN=C(N)N)NC(=O)CNC)C(C)C)[C@@H](C)CC)C(=O)O | -0 |
| CC[C@H](C)[C@H](NC(=O)[C@H](Cc1ccc(O)cc1)NC(=O)[C@@H](NC(=O)[C@@H](CCCNC(=N)N)NC(=O)CNC)C(C)C)C(=O)N[C@@H](Cc1c[nH]cn1)C(=O)N1CCC[C@@H]1C(=O)N[C@H](Cc1ccc(B(O)O)cc1)C(=O)O | -0 |
| CC[C@H](C)[C@H](NC(=O)[C@@H]1CCCN1C(=O)[C@H](Cc1c[nH]cn1)NC(=O)[C@@H](NC(=O)[C@H](Cc1ccc(O)cc1)NC(=O)[C@H](NC(=O)[C@H](CCCN=C(N)N)NC(=O)CNC)C(C)C)[C@@H](C)CC)C(=O)O | -0 |
| CC[C@H](C)[C@H](NC(=O)[C@@H]1CCCN1C(=O)[C@H](Cc1c[nH]cn1)NC(=O)[C@@H](NC(=O)[C@@H](Cc1ccc(O)cc1)NC(=O)[C@@H](NC(=O)[C@H](CCCN=C(N)N)NC(=O)CNC)C(C)C)[C@@H](C)CC)C(=O)O | -0 |
| CC[C@H](C)[C@H](NC(=O)[C@H](Cc1ccc(O)cc1)NC(=O)[C@@H](NC(=O)[C@@H](CCCNC(=N)N)NC(=O)CNC)C(C)C)C(=O)N[C@@H](Cc1c[nH]cn1)C(=O)N1CCC[C@@H]1C(=O)N[C@H](Cc1ccccc1)C(N)=O | -0 |
| CC[C@H](C)[C@H](NC(=O)[C@@H](Cc1ccc(O)cc1)NC(=O)[C@@H](NC(=O)[C@H](CCCNC(=N)N)NC(=O)CNC)C(C)C)C(=O)N[C@@H](Cc1c[nH]cn1)C(=O)N1CCC[C@H]1C(=O)N[C@@H](C(=O)O)C(C)C | -0 |
| CC[C@H](C)[C@H](NC(=O)[C@H](Cc1ccc(O)cc1)NC(=O)[C@@H](NC(=O)[C@@H](CCCN=C(N)N)NC(=O)[C@@H](N)CC(=O)O)C(C)C)C(=O)NC(Cc1c[nH]cn1)C(=O)N1CCC[C@@H]1C(=O)N[C@@H](C(=O)O)[C@@H](C)CC (stereo in doubt) [listing 1 of 2 here] | -0 |
| CC[C@H](C)[C@H](NC(=O)[C@@H]1CCCN1C(=O)[C@H](Cc1c[nH]cn1)NC(=O)[C@@H](NC(=O)[C@@H](Cc1ccc(O)cc1)NC(=O)[C@@H](NC(=O)[C@@H](CCCN=C(N)N)NC(=O)CNC)C(C)C)[C@@H](C)CC)C(=O)O | -0 |
| CC[C@H](C)[C@H](NC(=O)[C@H](Cc1ccc(O)cc1)NC(=O)[C@@H](NC(=O)[C@@H](CCCNC(=N)N)NC(=O)CNC)C(C)C)C(=O)N[C@@H](Cc1c[nH]cn1)C(=O)N1CCC[C@@H]1C(=O)N[C@@H](Cc1ccc2ccccc2c1)C(=O)O | -0 |
| CC[C@H](C)[C@H](NC(=O)[C@H](Cc1ccc(O)cc1)NC(=O)[C@@H](NC(=O)[C@H](CCCN=C(N)N)NC(=O)[C@@H](N)CC(=O)O)C(C)C)C(=O)N[C@@H](Cc1c[nH]cn1)C(=O)N1CCC[C@H]1C(=O)N[C@@H](Cc1ccc(O)cc1)C(=O)O (H-DRVYIHPY-OH) | 100 |
| CC[C@H](C)[C@H](NC(=O)[C@H](Cc1ccc(O)cc1)NC(=O)[C@@H](NC(=O)[C@@H](CCCNC(=N)N)NC(=O)CNC)C(C)C)C(=O)N[C@@H](Cc1c[nH]cn1)C(=O)N1CCC[C@@H]1C(=O)NC(Cc1c[nH]c2ccccc12)C(=O)O (stereo in doubt) [listing 2 of 2 here] | -0 |
| CC[C@H](C)[C@H](NC(=O)C(C)NC(=O)[C@H](Cc1c[nH]cn1)NC(=O)[C@H](NC(=O)[C@@H](Cc1ccc(O)cc1)NC(=O)[C@@H](NC(=O)[C@H](CCCNC(=N)N)NC(=O)[C@@H](N)CC(=O)O)C(C)C)C(C)C)C(=O)O (stereo in doubt) [listing 2 of 2 here] | -0 |
| CC[C@H](C)[C@H](NC(=O)[C@@H]1CCCN1C(=O)[C@H](Cc1c[nH]cn1)NC(=O)[C@H](NC(=O)[C@@H](Cc1ccc(O)cc1)NC(=O)[C@@H](NC(=O)[C@H](CCCN=C(N)N)NC(=O)CNC)C(C)C)C(C)C)C(=O)O | -0 |
| CC[C@H](C)[C@H](NC(=O)[C@H](Cc1ccc(O)cc1)NC(=O)[C@@H](NC(=O)[C@@H](CCCNC(=N)N)NC(=O)CNC)C(C)C)C(=O)N[C@@H](Cc1c[nH]cn1)C(=O)N1CCC[C@@H]1C(=O)N[C@](C)(Cc1ccccc1)C(=O)O | -0 |

Tested on: Rattus norvegicus
Assay: In vivo AII-like activity, expressed as percent activity relative to AII (angiotensin II), measured in rat blood pressure assay
Assay type: functional
Conditions: not given
Outline: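 Rat blood pressure assay in vivo. Residual agonist activity is expressed as percent activity relative to AII.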

| Structure (SMILES) | Biological activity [%] |
| --- | --- |
| CC[C@H](C)[C@H](NC(=O)[C@H](Cc1ccc(O)cc1)NC(=O)[C@@H](NC(=O)[C@@H](CCCN=C(N)N)NC(=O)[C@@H](N)CC(=O)O)C(C)C)C(=O)NC(Cc1c[nH]cn1)C(=O)N1CCC[C@@H]1C(=O)N[C@@H](C(=O)O)[C@@H](C)CC (stereo in doubt) [listing 2 of 2 here] | 0.014 |
| CC[C@H](C)[C@H](NC(=O)[C@H](Cc1ccc(O)cc1)NC(=O)[C@@H](NC(=O)[C@H](CCCN=C(N)N)NC(=O)[C@@H](N)CC(=O)O)C(C)C)C(=O)N[C@@H](Cc1c[nH]cn1)C(=O)N1CCC[C@H]1C(=O)N[C@@H](Cc1c[nH]c2ccccc12)C(=O)O (H-DRVYIHPW-OH) | 22.2 |
| CC(C)[C@H](NC(=O)[C@H](CCCN=C(N)N)NC(=O)[C@@H](N)CC(N)=O)C(=O)N[C@@H](Cc1ccc(O)cc1)C(=O)N[C@H](C(=O)N[C@@H](Cc1c[nH]cn1)C(=O)N1CCC[C@H]1C(=O)N[C@@H](Cc1ccccc1)C(N)=O)C(C)C (H-NRVYVHPF-NH2) | 3 |
| CC[C@H](C)[C@H](NC(=O)[C@H](Cc1ccc(O)cc1)NC(=O)[C@@H](NC(=O)[C@H](CCCN=C(N)N)NC(=O)[C@@H](N)CC(=O)O)C(C)C)C(=O)N[C@@H](Cc1c[nH]cn1)C(=O)N1CCC[C@H]1C(=O)N[C@@H](Cc1ccc(Br)cc1)C(=O)O | 50 |
| CC[C@H](C)[C@H](NC(=O)[C@H](Cc1ccc(O)cc1)NC(=O)[C@@H](NC(=O)[C@H](CCCN=C(N)N)NC(=O)[C@@H](N)CC(=O)O)C(C)C)C(=O)N[C@@H](Cc1c[nH]cn1)C(=O)N1CCC[C@H]1C(=O)N[C@H](C(=O)O)C(C)C (H-DRVYIHPV-OH) | 0.5 |
| CC(C)[C@H](NC(=O)[C@H](CCCNC(=N)N)NC(=O)[C@@H](N)CC(N)=O)C(=O)N[C@@H](Cc1ccc(O)cc1)C(=O)N1CCC[C@@H]1C(=O)N[C@@H](Cc1c[nH]cn1)C(=O)N1CCC[C@H]1C(=O)N[C@@H](Cc1ccccc1)C(=O)O | 0.05 |
| CC[C@H](C)[C@H](NC(=O)[C@H](Cc1ccc(O)cc1)NC(=O)[C@@H](NC(=O)[C@H](CCCNC(=N)N)NC(=O)[C@@H](N)CC(=O)O)C(C)C)C(=O)N[C@@H](Cc1c[nH]cn1)C(=O)N1CCC[C@H]1C(=O)N[C@@H](C(=O)O)[C@@H](C)CC | 0.72 |
| CC[C@H](C)[C@H](NC(=O)[C@H](Cc1ccc(O)cc1)NC(=O)[C@@H](NC(=O)[C@H](CCCN=C(N)N)NC(=O)[C@@H](N)CC(=O)O)C(C)C)C(=O)N[C@@H](Cc1c[nH]cn1)C(=O)N1CCC[C@H]1C(=O)N[C@@H](Cc1ccc(N)cc1)C(=O)O | 53 |
| COC(=O)[C@H](Cc1ccccc1)NC(=O)[C@@H]1CCCN1C(=O)[C@H](Cc1c[nH]cn1)NC(=O)[C@@H](NC(=O)[C@H](Cc1ccc(O)cc1)NC(=O)[C@@H](NC(=O)[C@H](CCCN=C(N)N)NC(=O)[C@@H](N)CC(N)=O)C(C)C)C(C)C (H-NRVYVHPF-OMe) | 10 |
| CC[C@H](C)[C@H](NC(=O)[C@H](Cc1ccc(O)cc1)NC(=O)[C@@H](NC(=O)[C@H](CCCN=C(N)N)NC(=O)[C@@H](N)CC(=O)O)C(C)C)C(=O)N[C@@H](Cc1c[nH]cn1)C(=O)N1CCC[C@H]1C(=O)N[C@@](C)(Cc1ccccc1)C(=O)O | 80 |
| CC(C)[C@H](NC(=O)[C@H](CCCN=C(N)N)NC(=O)[C@@H](N)CC(N)=O)C(=O)N[C@@H](Cc1ccc(O)cc1)C(=O)N1CCC[C@H]1C(=O)N[C@@H](Cc1c[nH]cn1)C(=O)N1CCC[C@H]1C(=O)N[C@@H](Cc1ccccc1)C(=O)O | 10 |
| CC[C@H](C)[C@H](NC(=O)[C@H](Cc1ccc(O)cc1)NC(=O)[C@@H](NC(=O)[C@H](CCCN=C(N)N)NC(=O)[C@@H](N)CC(=O)O)C(C)C)C(=O)N[C@@H](Cc1c[nH]cn1)C(=O)N1CCC[C@H]1C(=O)N[C@@H](Cc1ccc(O)cc1)C(=O)O (H-DRVYIHPY-OH) | 83 |
| CC(C)[C@H](NC(=O)[C@H](CCCN=C(N)N)NC(=O)[C@@H](N)CC(N)=O)C(=O)N[C@H](Cc1ccc(O)cc1)C(=O)N[C@H](C(=O)N[C@@H](Cc1c[nH]cn1)C(=O)N1CCC[C@H]1C(=O)N[C@@H](Cc1ccccc1)C(=O)O)C(C)C | 0.03 |
